# ChEMBL document CHEMBL1629587, “Discovery of a small-molecule inhibitor of {beta}-1,6-glucan synthesis” (2009)
# Activity calls are given as the source filed them. The calls are words filed in the database; no cut-off is given here. Starred links: 1 amine or outer side, 2 acyl side, 3 side chain; linkers in the order of their positions; H or OH if unused. Positions of bridges follow the written chain, without caps; N, C: chain ends. Non-standard residues stand in square brackets, D forms with d. Residues, ends and D or L forms follow the SMILES beside them. *: point of attachment. Orn(4R-OH,5R-OH) = O=C([C@H](C[C@@H](O)[C@@H](O)N[*:3])N[*:1])[*:2]; hTyr(3S-OH,4S-OH) = N[C@H](C(=O)O)[C@H](O)[C@@H](O)c1ccc(O)cc1; Pro(3S-OH,4S-Me) = C[C@H]1CN[C@H](C(=O)O)[C@H]1O; Palmitoyl = CCCCCCCCCCCCCCCC(=O)*; Hyp = O=C(O)[C@@H]1C[C@@H](O)CN1
# What was measured:
# Saccharomyces cerevisiae [1] = assay: […] activity against Saccharomyces cerevisiae AY-10 after 24 hrs by microdilution method; type: functional; details: AY-10, 24 h
# Saccharomyces cerevisiae [2] = assay: Fungicidal activity against Saccharomyces cerevisiae AY-10-R11 mutant after 24 hrs by microdilution method; type: functional; details: AY-10-R11, 24 h
# Saccharomyces cerevisiae [3] = assay: […] activity against Saccharomyces cerevisiae AY-10 transformed with empty vector pRS416 after 24 hrs by microdilution method; type: functional; details: AY-10, 24 h
# Saccharomyces cerevisiae [4] = assay: Fungicidal activity against Saccharomyces cerevisiae AY-10-R15 mutant after 24 hrs by microdilution method; type: functional; details: AY-10-R15, 24 h
# Saccharomyces cerevisiae [5] = assay: […] activity against Saccharomyces cerevisiae AY-10 transformed with pRS416-13 carrying ADP1 gene after 24 hrs by microdilution method; type: functional; details: AY-10, 24 h
# Saccharomyces cerevisiae [6] = assay: […] activity against Saccharomyces cerevisiae AY-10 transformed with pRS416-31 carrying KRE6 gene after 24 hrs by microdilution method; type: functional; details: AY-10, 24 h
# Saccharomyces cerevisiae [7] = assay: Fungicidal activity against Saccharomyces cerevisiae AY-10-R4 mutant after 24 hrs by microdilution method; type: functional; details: AY-10-R4, 24 h
# Saccharomyces cerevisiae [8] = assay: Fungicidal activity against Saccharomyces cerevisiae AY-10-R16 mutant after 24 hrs by microdilution method; type: functional; details: AY-10-R16, 24 h
# Kluyveromyces marxianus = assay: Antifungal activity against Candida kefyr ATCC 46764 after 24 hrs by microdilution method; type: functional; details: ATCC 46764, 24 h
# Method in brief: (§1)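 CLSI broth microdilution run at 30°C instead of standard temperature; starting inoculum 1 × 10^3 to 3 × 10^3 cells/ml; DMSO under 1% final. Endpoints: MIC-0 = lowest concentration giving an optically clear well; MIC-2 = 50% drop versus drug-free control in absorbance at 570 nm with alamar blue redox indicator, used because treated cells clump.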
# Candida tropicalis [9] = assay: Antifungal activity against Candida tropicalis ATCC 200956 after 24 hrs by microdilution method; type: functional; details: ATCC 200956, 24 h; method in brief: as §1
# Candida parapsilosis = assay: Antifungal activity against Candida parapsilosis IFO1396 after 24 hrs by microdilution method; type: functional; details: Lodderomyces parapsilosis, IFO1396, 24 h; method in brief: as §1
# Aspergillus terreus = assay: Antifungal activity against Aspergillus terreus ATCC 28301 after 24 hrs by microdilution method; type: functional; details: ATCC 28301, 24 h; method in brief: as §1
# Pichia kudriavzevii = assay: Antifungal activity against Candida krusei TIMM0269 after 24 hrs by microdilution method; type: functional; details: TIMM0269, 24 h; method in brief: as §1
# Candida albicans [10] = assay: Antifungal activity against Candida albicans ATCC MYA-573 after 24 hrs by microdilution method; type: functional; details: ATCC MYA-573, 24 h; method in brief: as §1
# Aspergillus flavus = assay: Antifungal activity against Aspergillus flavus ATCC 64025 after 24 hrs by microdilution method; type: functional; details: ATCC 64025, 24 h; method in brief: as §1
# Clavispora lusitaniae = assay: Antifungal activity against Candida lusitaniae ATCC 200951 after 24 hrs by microdilution method; type: functional; details: ATCC 200951, 24 h; method in brief: as §1
# Cryptococcus neoformans = assay: Antifungal activity against Cryptococcus neoformans ATCC 90112 after 24 hrs by microdilution method; type: functional; details: ATCC 90112, 24 h; method in brief: as §1
# Trichosporon asahii = assay: Antifungal activity against Trichosporon asahii ATCC 90039 after 24 hrs by microdilution method; type: functional; details: ATCC 90039, 24 h; method in brief: as §1
# Nakaseomyces glabratus [11] = assay: Antifungal activity against Candida glabrata IFO0622 after 24 hrs by microdilution method; type: functional; details: IFO0622, 24 h; method in brief: as §1
# Saccharomyces cerevisiae [12] = assay: Antifungal activity against Saccharomyces cerevisiae YPH500 after 24 hrs by microdilution method; type: functional; details: YPH500, 24 h
# Method in brief: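 CLSI broth microdilution, incubated at 30°C, starting inoculum 1 × 10^3 to 3 × 10^3 cells/ml; drugs from DMSO, final DMSO below 1%. MIC-0 is the lowest concentration giving an optically clear well. MIC-2 is read with alamar blue as a 50% drop in A570 versus the drug-free control; both endpoints were recorded.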
# Candida tropicalis [13] = assay: Antifungal activity against Candida tropicalis TIMM0313 after 24 hrs by microdilution method; type: functional; details: TIMM0313, 24 h; method in brief: as §1
# Nakaseomyces glabratus [14] = assay: Antifungal activity against Candida glabrata ATCC 200918 after 24 hrs by microdilution method; type: functional; details: ATCC 200918, 24 h; method in brief: as §1
# Aspergillus fumigatus = assay: Antifungal activity against Aspergillus fumigatus ATCC 36607 after 24 hrs by microdilution method; type: functional; details: ATCC 36607, 24 h; method in brief: as §1
# Candida albicans [15] = assay: Antifungal activity against Candida albicans ATCC 24433 after 24 hrs by microdilution method; type: functional; details: ATCC 24433, 24 h; method in brief: as §1
# Saccharomyces cerevisiae [16] = assay: Inhibition of beta-1,6-Glucan synthesis in Saccharomyces cerevisiae AY-10 assessed as reduction in [14C]glucose incorporation at 0.039 to 0.625 ug/ml after 1 hr; type: functional, organism-based; details: at 0.039 to 0.625 µg/mL
# Method in brief: (§2)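 Exponentially growing cells in RPMI 1640 (absorbance ~0.6 at 595 nm) incubated at 30°C with drug plus [14C]glucose at 2 μCi/ml. Cells extracted twice with 3% NaOH at 80°C, then the insoluble material digested overnight at 30°C with Zymolyase 100T (1 mg/ml, pH 7.5). The soluble fraction was dialysed to remove β-1,3-glucan oligosaccharides, and the retained β-1,6-glucan was counted by scintillation. Read-out is percent change in incorporated radioactivity versus the drug-free control.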
# Nakaseomyces glabratus [17] = assay: Inhibition of beta-1,6-Glucan synthesis in Candida glabrata IFO0622 assessed as reduction in [14C]glucose incorporation at 0.025 to 4 ug/ml after 3 hrs; type: functional, organism-based; method in brief: as §2
# Saccharomyces cerevisiae [18] = assay: Inhibition of beta-1,6-Glucan synthesis in Saccharomyces cerevisiae AY-10 assessed as reduction in [14C]glucose incorporation at 0.078 to 1.25 ug/ml after 1 hr; type: functional, organism-based; details: at 0.078 to 1.25 µg/mL; method in brief: as §2
# Saccharomyces cerevisiae [19] = assay: Inhibition of beta-1,3-Glucan synthesis in Saccharomyces cerevisiae AY-10 assessed as reduction in [14C]glucose incorporation at 0.039 to 0.625 ug/ml after 1 hr; type: functional, organism-based
# Method in brief: (§3)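 Exponential cells in RPMI 1640 at A595 about 0.6, pulse-labelled with [14C]glucose 2 μCi/ml plus drug at 30°C, sampled at 1 and 3 h. Cell wall fractionated: mannan from 3% NaOH extracts at 80°C by Fehling's reaction; residue digested with Zymolyase 100T (1 mg/ml), insoluble part = chitin; β-1,3-glucan = total glucan minus dialysed β-1,6-glucan. Scintillation counting; % change versus untreated.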
# Saccharomyces cerevisiae [20] = assay: Inhibition of beta-1,6-Glucan synthesis in Saccharomyces cerevisiae AY-10 assessed as reduction in [14C]glucose incorporation at 0.078 ug/ml after 3 hrs; type: functional, organism-based; details: at 0.078 µg/mL; method in brief: as §2
# Saccharomyces cerevisiae [21] = assay: Inhibition of beta-1,6-Glucan synthesis in Saccharomyces cerevisiae AY-10 assessed as reduction in [14C]glucose incorporation at 0.039 to 0.625 ug/ml after 3 hrs; type: functional, organism-based; details: at 0.039 to 0.625 µg/mL; method in brief: as §2
# Saccharomyces cerevisiae [22] = assay: Inhibition of beta-1,6-Glucan synthesis assessed as reduction in [14C]glucose incorporation at 0.025 to 4 ug/ml after 1 hr; details: AY-10
# Saccharomyces cerevisiae [23] = assay: Inhibition of beta-1,6-Glucan synthesis in Saccharomyces cerevisiae AY-10 assessed as reduction in [14C]glucose incorporation at 0.078 to 1.25 ug/ml after 3 hrs; type: functional, organism-based; details: at 0.078 to 1.25 µg/mL; method in brief: as §2
# Saccharomyces cerevisiae [24] = assay: Inhibition of beta-1,6-Glucan synthesis in Saccharomyces cerevisiae AY-10 assessed as reduction in [14C]glucose incorporation at 0.078 ug/ml after 1 hr; type: functional, organism-based; details: at 0.078 µg/mL; method in brief: as §2
# Saccharomyces cerevisiae [25] = assay: Inhibition of beta-1,3-Glucan synthesis in Saccharomyces cerevisiae AY-10 assessed as reduction in [14C]glucose incorporation at 0.039 to 0.625 ug/ml after 3 hrs; type: functional, organism-based; method in brief: as §3
smiles,measurement,setting,value
C[C@@H]1[C@H](O)[C@@H](C)/C=C/C=C/C=C/C=C/C=C/C=C/C=C/[C@H](O[C@@H]2O[C@H](C)[C@@H](O)[C@H](N)[C@@H]2O)C[C@@H]2O[C@](O)(C[C@@H](O)C[C@@H](O)[C@H](O)CC[C@@H](O)C[C@@H](O)CC(=O)O[C@H]1C)C[C@H](O)[C@H]2C(=O)O [AMPHOTERICIN B],MIC,Saccharomyces cerevisiae [1],0.25 µg/mL
same,MIC,Saccharomyces cerevisiae [2],0.125 µg/mL
same,MIC,Saccharomyces cerevisiae [3],0.25 µg/mL
same,MIC,Saccharomyces cerevisiae [4],0.25 µg/mL
same,MIC,Saccharomyces cerevisiae [5],0.125 µg/mL
same,MIC,Saccharomyces cerevisiae [6],0.25 µg/mL
same,MIC,Saccharomyces cerevisiae [7],0.0625 µg/mL
same,MIC,Saccharomyces cerevisiae [8],0.25 µg/mL
OC(Cn1cncn1)(Cn1cncn1)c1ccc(F)cc1F [FLUCONAZOLE],MIC50,Kluyveromyces marxianus,0.25 µg/mL
same,MIC50,Candida tropicalis [9],16 µg/mL
same,MIC50,Candida parapsilosis,1 µg/mL
same,MIC50,Aspergillus terreus,> 64 µg/mL
same,MIC50,Pichia kudriavzevii,> 64 µg/mL
same,MIC50,Candida albicans [10],> 64 µg/mL
same,MIC50,Aspergillus flavus,> 64 µg/mL
same,MIC50,Clavispora lusitaniae,0.063 µg/mL
same,MIC50,Cryptococcus neoformans,2 µg/mL
same,MIC50,Trichosporon asahii,4 µg/mL
same,MIC50,Nakaseomyces glabratus [11],2 µg/mL
same,MIC50,Saccharomyces cerevisiae [12],4 µg/mL
same,MIC50,Candida tropicalis [13],0.25 µg/mL
same,MIC50,Nakaseomyces glabratus [14],16 µg/mL
same,MIC50,Aspergillus fumigatus,> 64 µg/mL
same,MIC50,Candida albicans [15],0.25 µg/mL
"CCCCCCCCCCCCCCCC(=O)N[C@H]1C[C@@H](O)[C@@H](O)NC(=O)[C@@H]2[C@@H](O)[C@@H](C)CN2C(=O)[C@H]([C@@H](C)O)NC(=O)[C@H]([C@H](O)[C@@H](O)c2ccc(O)cc2)NC(=O)[C@@H]2C[C@@H](O)CN2C(=O)[C@H]([C@@H](C)O)NC1=O [ACULEACIN A] (Palmitoyl-[Orn(4R-OH,5R-OH)]T[Hyp][hTyr(3S-OH,4S-OH)]T[Pro(3S-OH,4S-Me)]; lactam 1-C)",MIC,Saccharomyces cerevisiae [1],0.5 µg/mL
same,inhibition,Saccharomyces cerevisiae [16],inactive
same,MIC,Saccharomyces cerevisiae [2],0.25 µg/mL
same,Activity,Nakaseomyces glabratus [17],Active
same,inhibition,Saccharomyces cerevisiae [18],Active
same,inhibition,Saccharomyces cerevisiae [19],Active
same,MIC,Saccharomyces cerevisiae [3],0.5 µg/mL
same,MIC,Saccharomyces cerevisiae [4],0.5 µg/mL
same,inhibition,Saccharomyces cerevisiae [20],Active
same,inhibition,Saccharomyces cerevisiae [21],inactive
same,MIC,Saccharomyces cerevisiae [5],0.25 µg/mL
same,Activity,Saccharomyces cerevisiae [22],Active
same,MIC,Saccharomyces cerevisiae [6],0.5 µg/mL
same,inhibition,Saccharomyces cerevisiae [23],Active
same,MIC,Saccharomyces cerevisiae [7],0.125 µg/mL
same,inhibition,Saccharomyces cerevisiae [24],Active
same,MIC,Saccharomyces cerevisiae [8],0.25 µg/mL
same,inhibition,Saccharomyces cerevisiae [25],Active
Nc1nc(=O)[nH]cc1F [FLUCYTOSINE],MIC,Saccharomyces cerevisiae [1],2 µg/mL
same,MIC,Saccharomyces cerevisiae [2],4 µg/mL
same,MIC,Saccharomyces cerevisiae [3],2 µg/mL
same,MIC,Saccharomyces cerevisiae [4],4 µg/mL
same,MIC,Saccharomyces cerevisiae [5],4 µg/mL
same,MIC,Saccharomyces cerevisiae [6],2 µg/mL
same,MIC,Saccharomyces cerevisiae [7],2 µg/mL
same,MIC,Saccharomyces cerevisiae [8],2 µg/mL
